hERG protect – hERG rescue from dofetilide block, primary screen, cell-based, CHO-hERG, FluxOR thallium flux, dofetilide IC70 | Voltage-gated inwardly rectifying potassium channel KCNH2 (Homo sapiens), Q12809 | dofetilide IC70 present | activation (rescue from dofetilide block), less the hit threshold, % at 10 µM | 310,000 compounds, 0.51% hits | AID 1511, 2009;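 active = activation above the mean of controls blocked by dofetilide plus 5 SD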;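 also: thallium influx through hERG after potassium depolarization seen as dye fluorescence rise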
KCNQ1 act – potentiators or activators of KCNQ1 channel, primary screen, cell-based, thallium flux, high-throughput; B-score at 10 µM; 310,000 compounds, 0.35% hits; CHO-K1 KCNQ1, thallium flux FluxOR fluorescence; hits give high values; AID 2648, 2010; Potassium voltage-gated channel subfamily KQT member 1 (Homo sapiens), P51787;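 active = fluorescence ratio B-score, a plate-corrected score, at least three library SD, with initial intensity B-score within 5 SD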
Target sequence (P51787 whole entry, looked up): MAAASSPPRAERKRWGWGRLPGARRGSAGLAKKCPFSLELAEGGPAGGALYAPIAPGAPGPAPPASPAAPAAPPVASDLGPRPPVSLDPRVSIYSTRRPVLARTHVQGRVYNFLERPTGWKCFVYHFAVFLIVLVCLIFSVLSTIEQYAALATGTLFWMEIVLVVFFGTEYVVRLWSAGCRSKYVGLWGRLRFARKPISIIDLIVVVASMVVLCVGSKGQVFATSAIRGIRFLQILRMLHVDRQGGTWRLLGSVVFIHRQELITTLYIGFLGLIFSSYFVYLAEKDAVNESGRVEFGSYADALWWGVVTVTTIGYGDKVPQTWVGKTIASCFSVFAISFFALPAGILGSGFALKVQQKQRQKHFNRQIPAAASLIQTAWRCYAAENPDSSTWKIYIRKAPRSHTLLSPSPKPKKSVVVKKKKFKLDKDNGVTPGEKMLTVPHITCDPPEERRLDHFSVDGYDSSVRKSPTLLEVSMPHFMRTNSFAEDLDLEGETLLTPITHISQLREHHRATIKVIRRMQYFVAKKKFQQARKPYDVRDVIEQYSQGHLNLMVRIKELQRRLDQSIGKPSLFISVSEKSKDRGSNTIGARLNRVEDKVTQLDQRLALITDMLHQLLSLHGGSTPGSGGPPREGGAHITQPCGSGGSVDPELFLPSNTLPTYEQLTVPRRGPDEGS
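Assay system: stable KCNQ1 CHO-K1 line; medium: assay buffer, equal DMSO in all wells; timing: 90 min dye loading and 20 min compound exposure, both at room temperature; technique: kinetic FluxOR thallium fluorescence, 10-s 1-Hz baseline, 110-s post-stimulus read; read-out basis: B score of baseline-normalized fluorescence ratio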
KCNQ1 inh – inhibitors of human KCNQ1 channel, primary screen, cell-based, thallium flux, high-throughput. Potassium voltage-gated channel subfamily KQT member 1 (Homo sapiens), P51787. CHO-K1 KCNQ1, FluxOR thallium flux fluorescence; hits give high values. B-score at 10 µM. 310,000 compounds, 1.3% hits;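 active = compounds whose thallium flux B-score, printed positive for inhibition, exceeds three library SD while starting fluorescence stays within three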;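 also: channel opened by potassium depolarization with thallium stimulus after 20 min compound exposure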
KCNK9 inh – KCNK9 potassium channel inhibitors, primary screen, HEK293 cells, thallium flux; B-score at 10 µM; FluxOR thallium flux fluorescence; hits give low values; 310,000 compounds, 1.2% hits; Potassium channel subfamily K member 9 (Homo sapiens), Q9NPC2;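 active = ratio B-score over 3 SD below the library mean, with starting fluorescence within 5 SD of its mean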;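 also: negative B-score means less thallium flux so channel inhibition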
KCNK3 inh – human KCNK3 channel inhibitors, primary screen, CHO cells, FluxOR thallium flux, B-score; FluxOR fluorescence; hits give low values; B-score at 10 µM; 340,000 compounds, 0.84% hits; AID 602410, 2012;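 active = B-score under library mean minus 4 SD, starting fluorescence ratio at most library mean plus 5 SD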;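 also: more negative B-score means stronger inhibition of thallium flux through KCNK3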
The depositor's hits bear a star; i = inactive; · = no result given; ! = a repeat was not active. Most compounds without a hit are left out; they make up all but 3.1% or so of the library.

SMILES	hERG protect	KCNQ1 act	KCNQ1 inh	KCNK9 inh	KCNK3 inh
O=c1c2ccccc2[nH]c(=S)n1CCc1ccccc1	20*	17*	i	i	i
CCOC(=O)/C(=N\Nc1ccccc1Cl)N1CCN(Cc2ccccc2)CC1	-6	i	7*	-8*	i
COc1ccc(C(=O)NC(=S)N2CCCCC2)cc1	-2	i	i	i	i
COc1ccc(-c2cc(N)n(S(=O)(=O)c3c(F)c(F)c(F)c(F)c3F)n2)cc1OC	-36	8*	i	i	-11*
O=C(NCC(c1ccco1)N1CCN(c2ccccc2)CC1)C(=O)NC1CCCCC1 (configuration not stated)	-11	i	i	i	i
COc1ccc(CCNC(=O)CSc2nnc(-c3ccc(F)cc3)o2)cc1OC	-1	i	i	i	i
CC1CCCC(C)N1C(=O)COC(=O)Cc1ccc(F)cc1 (configuration not stated)	-4	i	i	i	i
CCC(C)(C)NC(=O)C(c1cccc(OC)c1)N(C(=O)c1ccn[nH]1)c1cccc(OC)c1 (configuration not stated)	-14	i	8*	i	i
CC(=O)OCC1=C(C(=O)O)N2C(=O)C(NC(=O)C(C)Cn3nc(C)c(Cl)c3C)C2SC1 (configuration not stated)	5.6*	i	i	i	i
Cc1ccccc1Cn1c(=N)n(CC(O)c2ccco2)c2ccccc21 (configuration not stated)	-13	i	i	i	i
CC(=O)c1ccc2noc(-c3ccccc3)c2c1	-14	i	i	i	i
C=CCn1cnc2c(c1=O)c1nc3ccccc3nc1n2/N=C/c1cc(OC)c(OC)c(OC)c1	-29	i	i	i	i
NC(N)=NN=C1CCCCCCCCCCC1	-26	i	7*	i	i
O=P(Cc1cc(Br)cc(Br)c1OCCO)(c1ccccc1)c1ccccc1	-10	i	i	-6.7*	i
CCOC(=O)c1c(NC(=O)CSc2nc3cccnc3n2C)sc(C(C)=O)c1C	-5	i	i	i	-10*
COC(=O)c1ccc(C(=O)OC)c(NC(=O)CCc2ccc(C)o2)c1	45*	i	i	i	i
O=C(NCCCN1CCOCC1)c1cc2c([nH]c3ccccc32)c(-c2cccc(Br)c2)n1	-30	i	8*	i	i
NC(=O)CSc1nnc(-c2ccccn2)n1N	-6	i	i	i	i
O=C(/C=C/c1ccc([N+](=O)[O-])cc1)/C=C/c1ccco1	-5	i	8*	i	i
COCc1ccc(C(=O)N2CCCC(C(=O)c3cccc(C(F)(F)F)c3)C2)o1 (configuration not stated)	-11	i	i	i	i
COc1cc(S(=O)(=O)N2CCCN(C)CC2)ccc1NC(C)=O	-2	i	i	i	i
Cc1ccc(S(=O)(=O)n2c(CN3CCCC(C)C3)nc3ccccc32)cc1 (configuration not stated)	-1	i	i	-7.5*	i
Cc1c(C)c(C)c(CN2CCCC2)c(C)c1C	-6	i	i	i	i
CC(=O)c1ccc(NC(=O)C2CC2c2ccccc2)cc1 (configuration not stated)	-7	i	i	i	i
CSC(=S)N/N=C/c1ccccc1	11*	35*	i	i	i
SMILES	hERG protect	KCNQ1 act	KCNQ1 inh	KCNK9 inh	KCNK3 inh
CN(CC(=O)Nc1ccc(Cl)c(C(F)(F)F)c1)C(=O)CC1Sc2ccccc2NC1=O (configuration not stated)	-16	i	i	i	i
Cc1c(CCOC(=O)C23CC4CC(CC(C)(C4)C2)C3)sc[n+]1CC(=O)c1ccccc1	-15	i	i	i	i
COc1ccc(CNCCC(c2ccc(OC)cc2)c2ccccc2OC)cc1 (configuration not stated)	-11	i	i	i	i
CCN(CC)C(=O)[C@H]1C[C@H](CC(=O)NCCC2=CCCCC2)C(=O)N2CCc3c([nH]c4ccc(Cl)cc34)[C@]12C	·	·	·	·	i
NC(=O)C1CCN(c2nc(-c3ccccc3C(F)(F)F)cs2)CC1	·	·	·	·	i
COc1ccc(OC)c(-c2csc(NC(=O)CSc3ccc([N+](=O)[O-])cc3)n2)c1	-15	i	7*	i	i
Cc1ccc(S(=O)(=O)Nc2nc3ccccc3s2)cc1	-5	i	i	i	i
Cc1cc(Br)ccc1OCC(=O)NNC(=O)C(=O)Nc1ccccc1	51*	92*	i	i	i
CC1(C)CC(NC(=S)NC2CC2)CC(C)(C)N1	7.0*	i	i	i	i
CC1CCc2nc3ccccc3c(C(=O)OCC(=O)NC3CCS(=O)(=O)C3)c2C1 (configuration not stated)	-10	i	i	i	i
O=C(COc1ccccc1/C=C1\SC(=O)NC1=O)Nc1ccc(F)cc1	-1	i	i	i	i
O=C(Nc1nccs1)c1ccc(-c2ccc(F)c(Cl)c2)o1	-2	i	i	i	i
CC(C)(C)NCC(O)COc1ccccc1C(C)(C)C (configuration not stated)	-11	8*	i	i	i
COc1ccc(N(C)C(=O)c2ccc3nc(-c4ccccc4)c(-c4ccccc4)nc3c2)cc1	-10	i	9*	-7.4*	i
O=C(COC(=O)c1ccccc1)NC12CC3CC(CC(C3)C1)C2	·	·	·	·	i
CCOc1ccc(C(=O)NC(=S)N(Cc2ccccc2)Cc2ccccc2)cc1	27*	75*	i	i	i
Cc1ccc(S(=O)(=O)N(CC(=O)O)Cc2ccco2)cc1	-7	i	i	i	i
COc1ccc(-c2ccnc(SCC(=O)c3ccc(OC)c(OC)c3)n2)cc1	-5	i	i	i	i
COc1ccccc1-n1c(-c2ccccc2)c[n+]2c1CCc1ccccc1-2	-20	i	9*!	-7.8*	-9.5*!
O=C(Nc1cccc(C(=O)O)c1)/C(=C\c1ccccc1Cl)NC(=O)c1ccco1	-14	i	i	i	i
O=C(COc1ccc(Cl)cc1Cl)N(Cc1ccco1)C1CCS(=O)(=O)C1 (configuration not stated)	-2	i	i	-7*	i
CC(C)Cc1ccc(C(C)C(=O)Nc2ccc(O)cc2)cc1 (configuration not stated)	-11	10*	i	i	i
Cn1nc(-c2ccccc2)c(CSc2ccccc2)c1Cl	-7	i	i	-7.3*	i
COc1ccc(-n2c(-c3ccc(Br)cc3)c[n+]3c2CCc2ccccc2-3)cc1	-25	i	10*	i	i
CC(NCC(O)COCCC12CC3CC(CC(C3)C1)C2)c1ccccc1 (configuration not stated)	-18	i	8*	i	i

Compound activity deposited in PubChem BioAssay by Johns Hopkins Ion Channel Center.
